# This is a sample that favours compounds with a hit; in the whole collection about 2.3% have one here.
# T cell HTS – modulates CD8 T cell binding to vesicles | 0.068% of 330,000 active | response (vesicle binding), % at 7 µM | 2C CD8+ T cell-vesicle binding, flow cytometry; stronger effect = lower value;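 active = response, share of CD8 T cells binding vesicles, and their 90th percentile fluorescence all below set limits, cut at about 80% in these data, passing the limit was not always enough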;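 also: values below 100% mean blocked vesicle binding to the CD8+ T cells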
#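 Material: 2C TCR transgenic mouse naive CD8+ T cells, MACS-purified. Also added: QL9-charged Drosophila Ld/ICAM-1/B7-1 vesicles. Timing: binding 1.5 h at 37 °C. Measured by: high-throughput flow cytometry with anti-B7-1 and anti-CD8 staining. Read-out: percent CD8+ FL2 mean versus row control. Controls: Unloaded micro-vesicles (low), QL9 vesicles with 0.7% DMSO (high).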
# GPR7 antagonist – human neuropeptides B/W receptor 1 antagonism; P48145; inhibition, % at 4.4 µM; 1.1% of 290,000 active; GPR7-expressing cells, fluorescence antagonist assay; in the data active = inhibition above about 16%, passing the limit was not always enough;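 also: cells stimulated with the agonist NPW; 0% = agonist with vehicle and 100% = vehicle without agonist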
# Target sequence (P48145 whole entry, looked up): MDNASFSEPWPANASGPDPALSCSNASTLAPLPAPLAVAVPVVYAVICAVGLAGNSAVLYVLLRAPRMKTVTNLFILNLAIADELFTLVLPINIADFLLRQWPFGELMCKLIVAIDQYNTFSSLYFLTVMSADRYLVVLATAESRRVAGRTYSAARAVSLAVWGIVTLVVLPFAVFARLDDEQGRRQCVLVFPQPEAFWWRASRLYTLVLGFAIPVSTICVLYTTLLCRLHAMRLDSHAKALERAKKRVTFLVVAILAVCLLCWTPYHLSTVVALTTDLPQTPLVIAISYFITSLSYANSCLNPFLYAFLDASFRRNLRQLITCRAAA
# CHT inh – inhibits the human high affinity choline transporter | 0.86% of 310,000 active | Q9GZV3 | B-score at 10 µM | CHT-expressing cells, membrane potential dye, choline response; stronger effect = lower value;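 active = B-score over 3 SD under the library average, and starting fluorescence ratio not unusually high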;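 also: choline stimulus applied at its EC90 after an EC20 pre-addition; B-score computed on integrated fluorescence ratio after choline addition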
# p-CIP stab down – lowers stability of the mouse p/CIP coactivator protein. 0.01% of 290,000 active. decrease of EGFP signal, % at 10 µM. Q05BA5. AID 1984. F442A p/CIP-EGFP cells, EGFP fluorescence, 16 h;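 active = EGFP signal decrease of at least 30% at 10 µM or well 3 SD below plate mean, unless failing retest; inactive = the rest, including hits failing retest or dose response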
# CHT allo act – allosteric activators of human choline transporter CHT; CHT-expressing cells, membrane potential dye, choline EC20; stronger effect = higher value; LV-AA mutant CHT in HEK293 cells; B-score at 10 µM; 0.49% of 310,000 active; AID 488977;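 active = initial fluorescence not abnormally high and integrated response B-score, plate-corrected, over 3 SD above library mean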
# Pemphigus Ab inh – inhibitors of pemphigus antibody binding to human desmoglein-3. DSG3-coupled beads, scFv-anti-DSG3-GFP binding, flow cytometry; stronger effect = lower value. binding (percent of control), % at 10 µM. P32926. 0.48% of 310,000 active. AID 588358;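 active = binding more than 3 SD below its plate's average and above zero; inconclusive = below that plate limit but binding exactly zero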;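 also: hits lower antibody fragment binding to DSG3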
# The depositor's hits bear a star; i = inactive; u = inconclusive; x = no result shown.
SMILES,T cell HTS,GPR7 antagonist,CHT inh,p-CIP stab down,CHT allo act,Pemphigus Ab inh
CCOC(=O)c1[nH]c2cc3c(cc2c1CCCN1C(=O)c2ccccc2C1=O)OCCO3,202,1,i,-6,i,-29*
O=C(O)CCCN1C(=O)/C(=C/c2ccc(-c3nc4ccccc4s3)o2)SC1=S,282,20,i,8,i,89*
CSCC(C)N1CCC(Oc2cccc(C(=O)NCc3ccccn3)c2)CC1 (centres undefined),i,-9,-17*,-8,i,115
C[C@@H](CO)NC(=O)c1[nH]cnc1C(=O)Nc1ccc(CNC(=O)OC(C)(C)C)cc1,x,x,x,x,x,101
COCCn1c(=NC(=O)CCS(=O)(=O)c2ccccc2)sc2cc(F)ccc21,307,-14,i,-10,i,100
Cc1ccc(S(=O)(=O)N(C)C)cc1NC(=O)CN1C(=O)NC2(CCc3ccccc32)C1=O (centres undefined),x,x,x,x,x,98
CN(C)CCNc1nc2c(c(=O)[nH]c(=O)n2C)n1CCOc1ccccc1,396,-11,i,5,i,81*
O=c1[nH]c(=O)c2nc3c4ccccc4c4ccccc4c3nc2[nH]1,398,-7,i,1,i,29*
CCCCNC(=O)c1cnc2n(c1=O)CCS2,26*,-4,i,-1,i,x
O=C1C=C(NCc2ccc(Cl)cc2Cl)C2(CCCCC2)O1,441,21*,i,10,i,105
CCC[C@H]1CN(c2ccccc2)C(=O)[C@@H]1CC(=O)NC,x,x,x,x,x,98
COc1ccc(CCN2CC(C(=O)NCc3cn(C)nc3C)CCC2=O)cc1 (centres undefined),x,x,x,x,x,98
NS(=O)(=O)c1ccc(CCNC(=O)C2CCN(C(=O)Nc3ccccc3)CC2)cc1,335,x,x,x,x,57*
Cc1ccc(N(CC(=O)N/N=C/c2cc(C)n(-c3ccccc3C)c2C)S(C)(=O)=O)cc1,367,13,-7*,22*,i,114
COc1cc(NCCCNC(C)C)c2nccc(C)c2c1,x,x,x,x,x,94
O=C(Cc1cccs1)N(CC1CCCO1)C1(C(=O)NC2CCCC2)CCCCC1 (centres undefined),145,37*,i,1,i,x
O=C(NCCC1=CCCCC1)C(c1ccccc1)c1ccccc1,193,-7,i,5,i,100
CS(=O)(=O)N1CCc2cc(S(=O)(=O)NCCNS(=O)(=O)c3ccc4c(c3)CCN4S(C)(=O)=O)ccc21,128,-10,i,-12,i,77*
Cc1c(C(=O)/C=C/c2ccccc2F)c2cc(O)ccc2n1C,x,x,x,x,x,99
CC1CCCCN1CCNC(=O)Cn1nc(-c2ccccc2)ccc1=O (centres undefined),599,7,i,-10,i,110
Cc1cnc(C(=O)Nc2ccc(C)c(S(=O)(=O)N3CCCCCC3)c2)cn1,x,x,x,x,x,106
COc1cc(OC)c(NC(C)C(=O)N2CCCC2)cc1Cl (centres undefined),397,12,-8.7*,1,i,100
CC(=O)O[C@H]1C[C@@H]2CC[C@@H]3[C@H](CC[C@@]4(C)[C@H]3C[C@H]([N+]3(C)CCCCC3)[C@@H]4OC(C)=O)[C@@]2(C)C[C@@H]1N1CCCCC1,576,x,i,x,6.5*,x
CC1(C)CC(=O)C=C(NC2CCCCCC2)C1,481,15*,i,-8,i,100
CC(=O)c1cc2c(cc1NC(=O)c1ccc(Cl)cc1)OCCO2,225,10,i,-3,i,31*
SMILES,T cell HTS,GPR7 antagonist,CHT inh,p-CIP stab down,CHT allo act,Pemphigus Ab inh
CCOC(=O)C1CCN(CC(=O)Nc2c(C(=O)OC)[nH]c3ccccc23)CC1,x,-3,x,-7,x,x
COc1ccc(-c2noc(-c3ccccc3C(=O)Nc3cccnc3)n2)cc1,554,14*,i,3,i,x
CN1CCN(C2=Cc3ccccc3Sc3cc(F)c(F)cc32)CC1,700,0,i,-6,i,x
COc1ccc2[nH]c3c(c2c1)CCN1C(=O)N([C@@H](C)C(=O)NCc2ccccc2)C(=O)[C@]31C,470,8,i,4,i,93
Cc1cc(NCCCO)n2c(nc3ccccc32)c1C#N,588,3,i,-1,i,84
Cc1cc2ccccc2n1CCNC(=O)COc1ccccc1,807,x,i,-14,i,65*
CCC(NC(=O)c1cc(COc2cncc(Cl)c2)on1)c1ccncc1 (centres undefined),312,9,i,-10,i,u
Cc1cc(-c2ccc(Cl)cc2)n2nc(N)nc2n1,398,0,i,-20,i,75*
Cc1csc(=O)n1CCC(=O)OCC(=O)NCc1ccccc1,x,x,x,x,x,99
COc1ccccc1C(=O)NCCN1CCCC1,x,x,x,x,x,103
O=C(NNC(=S)NC(=O)c1ccco1)c1ccc(F)cc1,50*,-10,i,-11,i,x
Cn1c(SCc2cccc(Br)c2)nnc1-c1ccccn1,238,-9,i,-9,i,110
N#C/C(=C/c1ccc(-c2ccc([N+](=O)[O-])cc2)o1)C(=O)Nc1nc(-c2cccs2)cs1,x,x,x,x,x,74*
COc1cc(/C=C2/SC(=S)N(Cc3ccccc3)C2=O)ccc1OCC(=O)O,166,-2,i,-14,i,113
CCOc1ccc(C=NNc2ccc(S(=O)(=O)Nc3ccccc3C(=O)O)cc2[N+](=O)[O-])cc1,336,x,x,x,x,89*
COc1ccc(C2Nc3ccccc3C(=O)N2Cc2ccco2)cc1COc1ccc(NC(C)=O)cc1 (centres undefined),147,-1,i,-4,i,37*
CCC(C)NC(=O)c1cn(CC)c2cc(N3CCN(C)CC3)c(F)cc2c1=O (centres undefined),i,-2,i,3,i,116
CC(=O)C1=C(O)C(=CC=Cc2ccccc2)OC1=O,x,x,x,x,x,105
CCOc1ccc2ncc(S(=O)(=O)c3ccccc3)c(N3CCC4(CC3)OCCO4)c2c1,416,-5,i,-5,i,x
COc1ccc(CNC(=O)c2ccc(Cl)c(NC3=NC4CS(=O)(=O)CC4S3)c2)cc1 (centres undefined),788,-11,i,-6,i,68*
O=C1OCC2=C1C(c1ccc(F)cc1)c1cc3c(cc1N2)OCO3 (centres undefined),x,19*,x,0,x,x
Cc1c(N(C)S(=O)(=O)c2ccc(Cl)c(C(=O)NCC(C)(C)N3CCOCC3)c2)c(=O)n(-c2ccccc2)n1C,x,x,x,x,x,103
COCCn1nnnc1C(c1ccc(OC)cc1OC)N1CCN(c2ccccc2)CC1 (centres undefined),227,4,i,-3,i,97
